Assay results collected from several papers.
CDK2 with cyclin A: Cyclin-dependent kinase 2, with cyclin A (CDK2, Homo sapiens, UniProt P24941)
CDK2 with cyclin E: Cyclin-dependent kinase 2, with cyclin E (CDK2, Homo sapiens, UniProt P24941)
CDK2: Cyclin-dependent kinase 2 (CDK2, Homo sapiens, UniProt P24941)

O=C1NC(=O)c2cc(Nc3ccc(F)cc3)c(Nc3ccc(F)cc3)cc21
remaining signal (CDK2 with cyclin A; cell-free assay; 0.5 µM): 95.3%

FC(F)(F)Oc1cccc(-c2cnc3ccc(-c4ccncc4)nn23)c1
activity vs control (CDK2 with cyclin A; enzyme activity, inhibitor, radiometric; 5 µM): 10%

Cc1ccc(C(=O)NCc2ccsc2)cc1C#Cc1cn(C(C)C)c2ncnc(N)c12
activity vs control (CDK2 with cyclin E; enzyme activity, inhibitor; 1 µM): 108%

O=C(Nc1cccnn1)N1CC(C/C=C/c2cncc(Oc3ccc(C(F)(F)F)cn3)n2)C1
remaining binding (CDK2; cell-free assay, competition with immobilised ligand; 1 µM): 100%

Cn1c2c(Cl)c(Cl)ccc2c2cc[nH]c(=O)c21
ΔTm (CDK2; thermal stability, DSF; 10 µM): 0.6 °C

CC(C)[C@H](CO)Nc1nc(Nc2cccc(Cl)c2)c2ncn(C(C)C)c2n1
remaining signal (CDK2 with cyclin A; cell-free assay; 0.5 µM): 6.91%

Cn1c2c(c3ccc(Cl)c(Cl)c31)C(C#N)C(C)(C)NC2=O (stereo not drawn)
ΔTm (CDK2; thermal stability, DSF; 10 µM): 0.5 °C

Cc1ccc(NC(=O)c2ccc(C)c(C(F)(F)F)c2)cc1C#Cc1nn(C2CCC(O)CC2)c2ncnc(N)c12 (stereo not drawn)
remaining signal (CDK2 with cyclin A; cell-free assay; 10 µM): 100%

O=C1Nc2ccc(Cl)cc2C1=Cc1cc(Cl)c(O)c(Cl)c1
remaining signal (CDK2 with cyclin E; cell-free assay; 0.5 µM): 90%

O=C(Nc1cnn(-c2csc(C(=O)NC3COC3)c2)c1)Nc1c(F)cccc1Cl
remaining activity (Cyclin-dependent kinase 2, with cyclin E2 (CDK2, Homo sapiens, UniProt P24941); enzyme activity, inhibitor; 5 µM): 98.9%

O=C(N[C@H]1CCCCC/C=C\C2C[C@@]2(C(=O)O)NC(=O)[C@@H]2C[C@@H](Oc3ccncc3)CN2C1=O)OC1CCCC1 (stereo partly drawn)
remaining binding (CDK2; binding, competition with immobilised ligand; 1 µM): 87%

O=C(Nc1cnn(-c2csc(C(=O)NC3COC3)c2)c1)Nc1ccccc1Cl
remaining activity (CDK2 with cyclin A; enzyme activity, inhibitor; 5 µM): 93.6%

Cn1c2c(Cl)c(Cl)ccc2c2cc(N)[nH]c(=O)c21
ΔTm (CDK2; thermal stability, DSF; 10 µM): 2.2 °C

CS(=O)(=O)c1cc(C2(NC(=O)c3cncc4c3cnn4-c3ccc(F)cc3)CC2)ccn1
remaining binding (CDK2; cell-free assay, competition with immobilised ligand; 1 µM): 94%

COc1cc2c(cc1OC)-c1[nH]nc(Nc3cccc(F)c3)c1C2
remaining signal (CDK2 with cyclin A; cell-free assay; 0.5 µM): 87.5%

Cc1nc(N2CC[C@@H](O)C2)ncc1-c1cc(C(F)(F)F)cc2[nH]ncc12
remaining binding (CDK2; binding, competition with immobilised ligand; 1 µM): 94%

Cc1sc(C(=O)NC2COC2)cc1-n1cc(NC(=O)Nc2c(F)cccc2Cl)cn1
remaining activity (Cyclin-dependent kinase 2, with cyclin O (CDK2, Homo sapiens, UniProt P24941); enzyme activity, inhibitor; 10 µM): 105%

CCN1CCC2(CC1)NC(=O)c1c(c3ccc(Cl)c(Cl)c3n1C)C2C#N (racemic)
ΔTm (CDK2; thermal stability, DSF; 10 µM): 0 °C

Cc1cc(NC(=O)c2cccc3cc(-c4cccc5[nH]nc(N)c45)ccc23)ccc1F
activity vs control (CDK2 with cyclin A; enzyme activity, inhibitor; 0.1 µM): 100%

Cn1cc(Cl)c2c(Oc3c(F)cc(Nc4cc(Cl)nc(N)n4)cc3F)ccnc21
remaining binding (CDK2; cell-free assay, competition with immobilised ligand; 0.1 µM): 100%

CN(C)C1CCN(CC#Cc2nn(C3CCCC3)c3nc(NCc4ccccc4)ncc23)C1 (stereo not drawn)
inhibition (CDK2 with cyclin A; enzyme activity, inhibitor, FRET; 1 µM): 9%

Cc1cc(-n2nc(Cc3cc(F)cc(C(F)(F)F)c3)nc2C)ccc1C(N)=O
remaining binding (CDK2; cell-free assay, competition with immobilised ligand; 1 µM): 100%

Cn1c2c(c3ccc(Cl)c(Cl)c31)C(C#N)C1(CCNCC1)NC2=O (racemic)
ΔTm (CDK2; thermal stability, DSF; 10 µM): 0.1 °C

O=C1Cc2c([nH]c3ccc([N+](=O)[O-])cc23)-c2ccccc2N1
remaining signal (CDK2 with cyclin A; cell-free assay; 0.5 µM): 8.37%

Cn1c2c(c3ccc(Cl)c(Cl)c31)C(C#N)C1(CCCC1)NC2=O (stereo not drawn)
ΔTm (CDK2; thermal stability, DSF; 10 µM): -0.5 °C

CC(C)c1ccc(NC(=O)c2cccs2)c(-c2nc3ccccc3[nH]c2=O)c1
activity vs control (CDK2 with cyclin E; enzyme activity, inhibitor; 1 µM): 98%

CC1(C)NC(=O)c2[nH]c3c(Cl)c(Cl)ccc3c2C1C#N (stereo not drawn)
ΔTm (CDK2; thermal stability, DSF; 10 µM): -0.3 °C

N#Cc1c(NC(=O)c2cccc3ccccc23)sc2c1CCCC2
remaining signal (CDK2 with cyclin A; cell-free assay; 0.5 µM): 100%

CCC(=O)N[C@@H]1CC[C@H](C(=O)N(C)c2ccc(-c3nc4ccccc4o3)cc2)C1
remaining binding (CDK2; cell-free assay, competition with immobilised ligand; 1 µM): 100%

CS(=O)(=O)CCNCc1ccc(-c2ccc3ncnc(Nc4ccc(OCc5cccc(F)c5)c(Cl)c4)c3c2)o1
remaining signal (CDK2 with cyclin A; cell-free assay; 0.5 µM): 94.5%

CN(C(=O)c1ccccc1)c1cc(N(C)c2ccc3c(c2)CCc2ccc(C(=O)NCCN4CCOCC4)cc2C3=O)ccc1F
remaining binding (CDK2; cell-free assay, competition with immobilised ligand; 1 µM): 96%

CC(C)(O)[C@H]1CC[C@H](Nc2ccc3ncc(-c4cccc(C(F)(F)F)c4)n3n2)CC1
remaining activity (Cyclin-dependent kinase 2, with cyclin A1 (CDK2, Homo sapiens, UniProt P24941); enzyme activity, inhibitor; 1 µM): 78.5%

COc1cc(OC)c(C=C2C(O)=Nc3ccccc32)c(OC)c1
remaining signal (CDK2 with cyclin A; cell-free assay; 0.5 µM): 96.3%
